Experimental data of several laboratories.
Each line is one published result; the experiments were not run side by side.
Tyrosine-protein phosphatase YopH: Tyrosine-protein phosphatase YopH (Yersinia enterocolitica, UniProt P15273)
DRD1: D(1A) dopamine receptor (DRD1, Homo sapiens, UniProt P21728)

CNC(C)C(=O)c1ccccc1 (racemic) — EC50 (Sodium-dependent serotonin transporter (SLC6A4, Homo sapiens, UniProt P31645); calcium signal, agonist, fluorescence): 24.8 µM
[Na+].[Na+].[Na+].[O]=[V]([O-])([O-])[O-] — Ki (Tyrosine-protein phosphatase YopH; enzyme activity, inhibitor): 1.58 µM
NNC(=O)c1ccncc1 — Ki (Adenosylmethionine-8-amino-7-oxononanoate aminotransferase (Mycobacterium tuberculosis, UniProt P9WQ81); enzyme activity, inhibitor): > 100 µM
CC=C1[C@H]2C=C(C)C[C@]1(N)c1cc(O)c(=O)[nH]c1C2 — IC50 (Cholinesterase (BCHE, Equus caballus, UniProt P81908); enzyme activity, inhibitor, Ellman): 155 µM
CN(C)c1ccc(/C=C/c2cc(/C=C/c3ccc(N(C)C)cc3)n3n[n+](C)nc3n2)cc1 — IC50 (Tyrosine-protein phosphatase YopH; enzyme activity, inhibitor): 4.44 µM
O=C(O)c1cc(-c2ccc([C@@H]3C[C@@H]4C[C@H]3CN4)cc2)c2ccc(-c3ccc(C(F)(F)F)cc3)cc2c1 — Ki (DRD1; cell-free assay, radioligand): 1.4 to 2.2 µM
CC(C)CCC[C@@H](C)[C@H]1CC[C@H]2[C@@H]3CC=C4C[C@@H](O)CC[C@]4(C)[C@H]3CC[C@]12C — Kd (hly (Listeria monocytogenes, UniProt P13128); binding; pH 5.5): 0.296 µM
O=C(O)c1cc(-c2ccc([C@H]3C[C@H]4C[C@@H]3NC4=O)cc2)c2ccc(-c3ccc(C(F)(F)F)cc3)cc2c1 — Ki (DRD1; cell-free assay, radioligand): 1.4 to 2.2 µM
C[C@H](N)Cc1ccccc1 — Ki (Neuronal acetylcholine receptor subunit alpha-7 (Chrna7, Mus musculus, UniProt P49582); ligand displacement, radioligand; cell membranes): 49.7 µM
